Assays:
[1] = Selectivity index, ratio of CC50 for human HepG2(2.2.15) cells to IC50 for Hepatitis B virus infected in human HepG2(2.2.15) cells assessed as inhibition of viral surface antigen secretion; type: functional
Procedure, shortened: (§1)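 SI calculated as CC50 (MTT, HepG 2.2.15) divided by IC50 for the named read-out (HBV DNA by real-time PCR, or HBeAg or HBsAg secretion by ELISA), in the same cell line.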

Hepatitis B virus [2] = test: Antiviral activity against Hepatitis B virus infected in human HepG2(2.2.15) cells assessed as inhibition of viral e antigen secretion by ELISA; type: functional, organism-based
Procedure, shortened: (§2)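 HepG 2.2.15 cells in RPMI-1640 with 10% fetal calf serum at 37 °C, 5% CO2. Compounds dissolved in DMSO, culture DMSO below 2.5 μL/mL. Secreted HBeAg and HBsAg measured by ELISA. IC50 values are means of at least two experiments.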

Hepatitis B virus [3] = test: Antiviral activity against Hepatitis B virus infected in human HepG2(2.2.15) cells assessed as inhibition of viral DNA replication by PCR analysis; type: functional, organism-based
Procedure, shortened: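 HepG 2.2.15 cells grown in RPMI-1640 with 10% fetal calf serum, […] and penicillin/streptomycin at 37 °C, 5% CO2. Compounds added in DMSO, kept below 2.5 μL/mL. HBV DNA quantified by SYBR Green real-time PCR with HBV-specific primers spanning 541–591 bp. IC50 values are means of at least two experiments.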

[4] = Selectivity index, ratio of CC50 for human HepG2(2.2.15) cells to IC50 for Hepatitis B virus infected in human HepG2(2.2.15) cells assessed as inhibition of viral e antigen secretion; type: functional; procedure, shortened: as §1
Hepatitis B virus [5] = test: Antiviral activity against Hepatitis B virus infected in human HepG2(2.2.15) cells assessed as inhibition of viral surface antigen secretion by ELISA; type: functional, organism-based; procedure, shortened: as §2
[6] = Cytotoxicity against human HepG2(2.2.15) cells by modified-MTT assay; type: cell-based
Procedure, shortened: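 HepG 2.2.15 cells in RPMI-1640 with 10% fetal calf serum at 37 °C, 5% CO2. Compounds in DMSO, final DMSO below 2.5 μL/mL. Viability read by modified MTT method. CC50 is the mean of at least two experiments.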

[7] = Selectivity index, ratio of CC50 for human HepG2(2.2.15) cells to IC50 for Hepatitis B virus infected in human HepG2(2.2.15) cells assessed as inhibition of viral DNA replication; type: functional; procedure, shortened: as §1

Row | Structure (SMILES) | Ratio CC50/IC50 [1] | IC50 (Hepatitis B virus [2]) [µM] | IC50 (Hepatitis B virus [3]) [µM] | Ratio CC50/IC50 [4] | IC50 (Hepatitis B virus [5]) [µM] | CC50 [6] [mM] | Ratio CC50/IC50 [7]
1 | CC(=O)[C@]1(O)CC[C@@]2(O)[C@]1(C)[C@H](OC(=O)/C=C(\C)C(C)C)C[C@@H]1[C@@]3(C)CC[C@H](OC(=O)/C=C/c4ccc(F)c(C(F)(F)F)c4)CC3=CC[C@]12O | >18.6 | 798 | 8.93 | >1.7 | 71.6 | > 1.33 | >149.2
2 | CC(=O)[C@]1(O)CC[C@@]2(O)[C@]1(C)[C@H](OC(=O)/C=C(\C)C(C)C)C[C@@H]1[C@@]3(C)CC[C@H](OC(=O)/C=C/c4ccc(F)c(F)c4F)CC3=CC[C@]12O | >71.1 | 14 | 2.83 | 28.3 | < 5.58 | 0.397 | 140.2
3 | CCOc1cccc(/C=C/C(=O)O[C@H]2CC[C@@]3(C)C(=CC[C@]4(O)[C@@H]3C[C@@H](OC(=O)/C=C(\C)C(C)C)[C@@]3(C)[C@]4(O)CC[C@@]3(O)C(C)=O)C2)c1 | >85.9 | 141 | 9.3 | >15.2 | 24.9 | > 2.14 | >230.1
4 | CC(=O)[C@]1(O)CC[C@@]2(O)[C@]1(C)[C@H](OC(=O)/C=C(\C)C(C)C)C[C@@H]1[C@@]3(C)CC[C@H](OC(=O)/C=C/c4ccccc4C(F)(F)F)CC3=CC[C@]12O | 37.6 | > 1280 | 5 | <1.4 | 46.9 | 1.76 | 352.9
5 | CC(=O)[C@]1(O)CC[C@@]2(O)[C@]1(C)[C@H](OC(=O)/C=C(\C)C(C)C)C[C@@H]1[C@@]3(C)CC[C@H](OC(=O)/C=C/c4ccc(C(F)(F)F)cc4)CC3=CC[C@]12O | >21.1 | 1270 | 10.1 | >1 | 60.2 | > 1.27 | >125.9
6 | COc1ccc(/C=C/C(=O)O[C@H]2CC[C@@]3(C)C(=CC[C@]4(O)[C@@H]3C[C@@H](OC(=O)/C=C(\C)C(C)C)[C@@]3(C)[C@]4(O)CC[C@@]3(O)C(C)=O)C2)cc1OC | >72.7 | 85.2 | 11.8 | >18.8 | 22.1 | > 1.6 | >135.6
7 | CC(=O)[C@]1(O)CC[C@@]2(O)[C@]1(C)[C@H](OC(=O)/C=C(\C)C(C)C)C[C@@H]1[C@@]3(C)CC[C@H](OC(=O)/C=C/c4ccccc4Cl)CC3=CC[C@]12O | >40.4 | 550 | 22.9 | >2.1 | 28.4 | > 1.15 | >50.1
8 | CC(=O)[C@]1(O)CC[C@@]2(O)[C@]1(C)[C@H](OC(=O)/C=C(\C)C(C)C)C[C@@H]1[C@@]3(C)CC[C@H](OC(=O)/C=C/c4cccc(F)c4F)CC3=CC[C@]12O | 9 | 16.4 | 2.86 | 7.2 | 13.2 | 0.118 | >41.2
9 | CC(=O)[C@]1(O)CC[C@@]2(O)[C@]1(C)[C@H](OC(=O)/C=C(\C)C(C)C)C[C@@H]1[C@@]3(C)CC[C@H](OC(=O)/C=C/c4ccc(F)c(F)c4)CC3=CC[C@]12O | >82.7 | 69.2 | 4.66 | >18.7 | 15.6 | > 1.29 | >277
10 | CC(=O)[C@]1(O)CC[C@@]2(O)[C@]1(C)[C@H](OC(=O)/C=C(\C)C(C)C)C[C@@H]1[C@@]3(C)CC[C@H](OC(=O)/C=C/c4ccc(Br)cc4)CC3=CC[C@]12O | >35.5 | 485 | 16 | >2.7 | 36.4 | > 1.29 | >80.6
11 | CC(=O)[C@]1(O)CC[C@@]2(O)[C@]1(C)[C@H](OC(=O)/C=C(\C)C(C)C)C[C@@H]1[C@@]3(C)CC[C@H](OC(=O)/C=C/c4cccc(F)c4)CC3=CC[C@]12O | >126.7 | 12.6 | 4.75 | >84.7 | 8.4 | > 1.06 | >224

— ChEMBL document CHEMBL2046311, “Design, synthesis, and molecular hybrids of caudatin and cinnamic acids as novel anti-hepatitis B virus agents” (Eur J Med Chem, 2012)
